Assay results published in ChEMBL document CHEMBL1154436, “Synthesis, pharmacological activity and hydrolytic behavior of ethylenediamine and benzathine conjugates of ibuprofen” (Eur J Med Chem, 2008).

Key:
[1] = Chemical stability assessed as hydrolysis in hydrochloric acid buffer at pH 1.2; assay type: physicochemical
Summary of the method: (§1)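 Hydrolysis in HCl (pH 1.2) or phosphate (pH 7.4) buffer, 0.05 M total buffer, ionic strength held at 0.5 M with KCl, 37 °C. Released parent drug measured by UV in a chloroform extract. At pH 7.4, sampled at 0.5–10 h. pH 1.2 assay run 2 h. First-order k = 2.303/t·log(a/(a−x)), t in minutes; half-life derived. Mean of three sets.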

Rattus norvegicus [2] = assay: Antiinflammatory activity in Wistar rat assessed as inhibition of carrageenan-induced paw edema at 29.98 mg/kg, po administered 30 mins before carrageenan challenge measured 24 hrs after post drug dose; assay type: functional
Summary of the method: (§2)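 Wistar rats (150–200 g), four groups of six. Drug given orally, 0.75–1.0 ml of a suspension in 0.5% w/v sodium CMC (stocks 4, 4.23, 5.99 mg/ml), dose molecularly equivalent to ibuprofen 20 mg/kg. Control group received no drug. Carrageenan 1%, 0.1 ml, injected subplantar into the left hind paw 30 min after dosing. Paw volume measured before and after treatment. Inhibition % = [(Vt−V0)control − (Vt−V0)treated]/(Vt−V0)control × 100. One-way ANOVA versus control.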

[3] = Chemical stability assessed as hydrolysis in phosphate buffer at pH 7.4; assay type: physicochemical; summary of the method: as §1
Rattus norvegicus [4] = assay: Antiinflammatory activity in Wistar rat assessed as inhibition of carrageenan-induced paw edema at 29.98 mg/kg, po administered 30 mins before carrageenan challenge measured 3 hrs after post drug dose; assay type: functional; summary of the method: as §2
Mus musculus [5] = assay: Analgesic activity in Swiss albino mouse assessed as protection against acetic acid-induced writhing at 29.98 mg/kg, po administered 3 hrs mins before acetic acid challenge relative to control; assay type: functional
Summary of the method: (§3)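 Mice, four groups of six: vehicle control 5 ml/kg, or test drug as a homogeneous suspension in 0.5% w/v aqueous sodium CMC (stocks 1, 1.05, 1.49 mg/ml), 0.5–0.6 ml orally, doses molecularly equivalent to ibuprofen 20 mg/kg. Acetic acid given i.p. at 1 ml/100 g body weight. Writhings counted over 10 min. Protection % = 100 − (test/control writhings × 100). Mean ± S.E.M.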

Rattus norvegicus [6] = assay: Antiinflammatory activity in Wistar rat assessed as inhibition of carrageenan-induced paw edema at 20 mg/kg, po administered 30 mins before carrageenan challenge measured 24 hrs after post drug dose; assay type: functional; summary of the method: as §2
Rattus norvegicus [7] = assay: Antiinflammatory activity in Wistar rat assessed as inhibition of carrageenan-induced paw edema at 20 mg/kg, po administered 30 mins before carrageenan challenge measured 3 hrs after post drug dose; assay type: functional; summary of the method: as §2
Rattus norvegicus [8] = assay: Gastrointestinal toxicity in Wistar rat assessed ulcer index at 100 mg/kg, po after 17 hrs; assay type: organism-based; design: dose 100 mg/kg, route oral; conditions: in vivo
Summary of the method: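 Adult Wistar rats (150–200 g), four groups of six, fasted 8 h before dosing. Vehicle control, ibuprofen 100 mg/kg, or conjugate at a dose molecularly equivalent to ibuprofen 100 mg/kg. Killed 17 h after dosing, with food and water ad libitum. Gastric mucosa examined with a 4× binocular magnifier. Lesions classed as large (>2 mm), small (1–2 mm) or punctiform (<1 mm) and scored. Index = treated mean score minus control mean score.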

Mus musculus [9] = assay: Analgesic activity in Swiss albino mouse assessed as protection against acetic acid-induced writhing at 20 mg/kg, po administered 3 hrs mins before acetic acid challenge relative to control; assay type: functional; summary of the method: as §3
Rattus norvegicus [10] = assay: Antiinflammatory activity in Wistar rat assessed as inhibition of carrageenan-induced paw edema at 21.15 mg/kg, po administered 30 mins before carrageenan challenge measured 24 hrs after post drug dose; assay type: functional; summary of the method: as §2
Rattus norvegicus [11] = assay: Antiinflammatory activity in Wistar rat assessed as inhibition of carrageenan-induced paw edema at 21.15 mg/kg, po administered 30 mins before carrageenan challenge measured 3 hrs after post drug dose; assay type: functional; summary of the method: as §2
Mus musculus [12] = assay: Analgesic activity in Swiss albino mouse assessed as protection against acetic acid-induced writhing at 21.15 mg/kg, po administered 3 hrs mins before acetic acid challenge relative to control; assay type: functional; summary of the method: as §3

SMILES | Stability [1] | inhibition in vivo at 29.98 mg/kg (Rattus norvegicus [2]) | half-life [3] | inhibition in vivo at 29.98 mg/kg (Rattus norvegicus [4]) | Activity (Mus musculus [5]) | inhibition in vivo at 20 mg/kg (Rattus norvegicus [6]) | inhibition in vivo at 20 mg/kg (Rattus norvegicus [7]) | UI (Rattus norvegicus [8]) | Activity (Mus musculus [9]) | inhibition in vivo at 21.15 mg/kg (Rattus norvegicus [10]) | inhibition in vivo at 21.15 mg/kg (Rattus norvegicus [11]) | Activity (Mus musculus [12])
CC(C)Cc1ccc(C(C)C(=O)N(CCN(Cc2ccccc2)C(=O)C(C)c2ccc(CC(C)C)cc2)Cc2ccccc2)cc1 (mixture of isomers) | Stable | 32.4% | 1.38 h | 53.5% | 35.84% |  |  |  |  |  |  | 
CC(C)Cc1ccc(C(C)C(=O)O)cc1 (stereo not given) [IBUPROFEN] |  |  |  |  |  | 35.6% | 52.1% | 13.51 | 23.42% |  |  | 
CC(C)Cc1ccc(C(C)C(=O)NCCNC(=O)C(C)c2ccc(CC(C)C)cc2)cc1 (mixture of isomers) | Stable |  | 1.16 h |  |  |  |  | 4.63 |  | 38% | 48% | 29.63%
